23 compounds from ChEMBL document CHEMBL1157579, “Discovery of potent sulfonamide P4-capped ketoamide second generation inhibitors of hepatitis C virus NS3 serine protease with favorable pharmacokinetic profiles in preclinical species” (Bioorg Med Chem, 2010) can be followed below.

One data set relates to Hepatitis C virus. As to the kind of experiment: Antiviral activity against Hepatitis C virus genotype 1 by replicon assay. It counts as functional, organism-based, Hepacivirus hominis.
Data set [1] is described as follows: Selectivity index, ratio of Ki for HNE to Ki for NS4A-tethered single chain NS3 serine protease. The procedure, abridged:
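Compounds tested against human neutrophil elastase as a counter-protease; selectivity expressed as HNE Ki divided by HCV NS3 protease Ki.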

Data set [2] is described as follows: AUC (0 to 6 hrs) in rat at 10 mg/kg, po. It is filed as ADME, organism-based. Also noted: time < 6 hr, dose 10 mg/kg, route oral. Conditions: plasma.
Data set [3] in a line: AUC (0 to 6 hrs) in dog at 2 mg/kg, po. It is filed as ADME, organism-based, Canis lupus familiaris. Also noted: time < 6 hr, dose 2 mg/kg, route oral. Conditions: plasma.
A short description of data set [4]: Inhibition of HCV NS4A-tethered single chain NS3 serine protease assessed as Ac-DTEDVVP(Nva)- O-PAP substrate hydrolysis by spectrophotometric assay. Also noted: species or system Hepacivirus hominis. Summed up: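 Ki* reported for a single P1 diastereomer, within twofold at 95% confidence limit.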
Data set [5] can be described thus: AUC (0 to 6 hrs) in monkey at 10 mg/kg, po. It counts as ADME, organism-based, Macaca mulatta. Further details: time < 6 hr, dose 10 mg/kg, route oral. Conditions: rhesus monkey, plasma.
Data set [6] is described as follows: AUC (0 to 6 hrs) in dog at 3 mg/kg, po. It counts as ADME, organism-based, Canis lupus familiaris. Further details: time < 6 hr, dose 3 mg/kg, route oral. Conditions: plasma.

Regarding `CN(C1CC1)S(=O)(=O)CC1(NC(=O)N[C@H](C(=O)N2C[C@H]3[C@@H]([C@H]2C(=O)N[C@@H](CC2CC2)C(=O)C(=O)NC2CC2)C3(C)C)C(C)(C)C)CCCCC1`, the 90% effect level in the data set on Hepatitis C virus (EC90) was put at 60 nM. Further, the Ratio Ki in data set [1] came out at 113. Also, the AUC(0-t) at 6 h turned out to be 2.2 µM·h in data set [2] and 1.4 µM·h in data set [3]. Also, in data set [4], the Ki was found to be 15 nM.
With `CCC[C@H](NC(=O)[C@@H]1[C@@H]2[C@H](CN1C(=O)[C@@H](NC(=O)NC1(CS(=O)(=O)N(C)C3CC3)CCCCC1)C(C)(C)C)C2(C)C)C(=O)C(=O)NC1CC1`, in the data set on Hepatitis C virus, the EC90 turned out to be 55 nM. Besides, the Ratio Ki in data set [1] is 82. Further, the results for the AUC(0-t) at 6 h in data set [5], in data set [2] and in data set [3] were 3.3 µM·h, 1.8 µM·h and 6.9 µM·h, respectively. Also, the Ki in data set [4] is 8 nM.
In the data set on Hepatitis C virus, `CN(C1CC1)S(=O)(=O)CC1(NC(=O)N[C@H](C(=O)N2CC3C([C@H]2C(=O)N[C@@H](CCC2CC2)C(=O)C(=O)NC2CC2)C3(C)C)C(C)(C)C)CCCCC1` (single isomer, unassigned) showed an EC90 of 75 nM. In data set [1], the Ratio Ki came to 2480. In addition, the AUC(0-t) at 6 h in data set [5] amounted to 5.4 µM·h; in data set [2], 0.9 µM·h; in data set [3], 4 µM·h. For the same compound, the Ki in data set [4] was found to be 6 nM.
`CCC[C@H](NC(=O)C1[C@@H]2[C@H](CN1C(=O)[C@@H](NC(=O)NC1([C@@H](C)S(=O)(=O)N(C)C)CCCCC1)C(C)(C)C)C2(C)C)C(=O)C(=O)NC1CC1` (stereo partly drawn) showed an EC90 with Hepatitis C virus of 85 nM. Also, the AUC(0-t) at 6 h was 0.6 µM·h in data set [2] and 0.1 µM·h in data set [3]. Further, in data set [4], the Ki was 2 nM.
Compound `CCC[C@H](NC(=O)[C@@H]1[C@@H]2[C@H](CN1C(=O)[C@@H](NC(=O)NC1(CS(=O)(=O)N3CCOCC3)CCCCC1)C(C)(C)C)C2(C)C)C(=O)C(=O)NC1CC1` displayed an EC90 with Hepatitis C virus of 45 nM. Besides, the Ratio Ki in data set [1] came to 135. In addition, the AUC(0-t) at 6 h in data set [2] and in data set [3] was 0.3 µM·h in each case. For the same compound, the Ki in data set [4] came out at 8 nM.
`CCC[C@H](NC(=O)[C@@H]1[C@@H]2[C@H](CN1C(=O)[C@@H](NC(=O)NC1(CS(=O)(=O)N(C(C)C)C3CC3)CCCCC1)C(C)(C)C)C2(C)C)C(=O)C(=O)NC1CC1` came in with an EC90 in the data set on Hepatitis C virus of 100 nM. The AUC(0-t) at 6 h in data set [2] was found to be 1.7 µM·h; in data set [3], 0.5 µM·h. The Ki in data set [4] is 6 nM.
In the data set on Hepatitis C virus, `CCC[C@H](NC(=O)[C@@H]1[C@@H]2[C@H](CN1C(=O)[C@@H](NC(=O)NC1(CS(=O)(=O)N(C)CC3CC3)CCCCC1)C(C)(C)C)C2(C)C)C(=O)C(=O)NC1CC1` returned an EC90 of 135 nM. The Ki in data set [4] is 9 nM.
In the data set with Hepatitis C virus, `CCC[C@H](NC(=O)[C@@H]1[C@@H]2[C@H](CN1C(=O)[C@@H](NC(=O)NC1(CS(=O)(=O)N(C)C(C)(C)CF)CCCCC1)C(C)(C)C)C2(C)C)C(=O)C(=O)NC1CC1` yielded an EC90 of 45 nM. Moreover, the AUC(0-t) at 6 h in data set [2] was 0.1 µM·h; in data set [3] it was 0.2 µM·h. Moreover, the Ki in data set [4] came out at 2.8 nM.
The like results for `CCC[C@H](NC(=O)[C@@H]1[C@@H]2[C@H](CN1C(=O)[C@@H](NC(=O)NC1(CS(=O)(=O)N3CCC3)CCCCC1)C(C)(C)C)C2(C)C)C(=O)C(=O)NC1CC1` were, in that order, 80 nM, 0.8 µM·h, 0.8 µM·h and 7 nM.
`CCC[C@H](NC(=O)[C@@H]1[C@@H]2[C@H](CN1C(=O)[C@@H](NC(=O)NC1(CS(=O)(=O)N(C)CC)CCCCC1)C(C)(C)C)C2(C)C)C(=O)C(=O)NC1CC1` had an EC90 in the data set on Hepatitis C virus of 65 nM. In addition, the Ratio Ki in data set [1] was 64. Moreover, the AUC(0-t) at 6 h in data set [5] stood at 0.1 µM·h; in data set [2], 1.5 µM·h; in data set [3] it was 0.5 µM·h. In data set [4], the Ki stood at 9 nM.
Compound `CCC[C@H](NC(=O)[C@@H]1[C@@H]2[C@H](CN1C(=O)[C@@H](NC(=O)NC1(CS(=O)(=O)NC)CCCCC1)C(C)(C)C)C2(C)C)C(=O)C(=O)NC1CC1` registered an EC90 in the data set with Hepatitis C virus of 300 nM. The Ratio Ki in data set [1] came to 58. In addition, the Ki in data set [4] is 15 nM.
For the compound `CCC[C@H](NC(=O)[C@@H]1[C@@H]2[C@H](CN1C(=O)[C@@H](NC(=O)NC1([C@@H]3CCN(C)S3(=O)=O)CCCCC1)C(C)(C)C)C2(C)C)C(=O)C(=O)NC1CC1`, the 90% effect level in the data set with Hepatitis C virus (EC90) was put at 20 nM. Further, the Ratio Ki in data set [1] amounted to 340. The compound also had an AUC(0-t) at 6 h in data set [2] of 0.1 µM·h. In addition, in data set [4], the Ki turned out to be 4 nM.
In the same order, the values of `CCC[C@H](NC(=O)[C@@H]1[C@@H]2[C@H](CN1C(=O)[C@@H](NC(=O)NC1(C3CCN(C4CC4)S3(=O)=O)CCCCC1)C(C)(C)C)C2(C)C)C(=O)C(=O)NC1CC1` (single isomer, unassigned) are 20 nM, 340, 0.1 µM·h and 4 nM.
Compound `C#CCCC(NC(=O)[C@@H]1[C@@H]2[C@H](CN1C(=O)[C@@H](NC(=O)N[C@H](C(=O)C1CC1)C1CCCCC1)C(C)(C)C)C2(C)C)C(=O)C(=O)NC1CC1` (stereo partly drawn) registered an EC90 in the data set with Hepatitis C virus of 55 nM. In addition, the Ratio Ki in data set [1] was 20. For the same compound, in data set [3], the AUC(0-t) at 6 h turned out to be 0.1 µM·h. The Ki in data set [4] stood at 4 nM.
On to `CCC[C@H](NC(=O)[C@@H]1[C@@H]2[C@H](CN1C(=O)[C@@H](NC(=O)NC1([C@H](C)S(=O)(=O)N(C)C)CCCCC1)C(C)(C)C)C2(C)C)C(=O)C(=O)NC1CC1`, for which the Ki in data set [4] came out at 22 nM.
`CC(C)(C)[C@H](NC(=O)NC1(C(=O)OCc2ccccc2)CCCCC1)C(=O)N1C[C@H]2[C@@H]([C@H]1C(=O)NC(CC1CC1)C(=O)C(N)=O)C2(C)C` (stereo partly drawn) registered an EC90 in the data set on Hepatitis C virus of 20 nM. The Ratio Ki in data set [1] came to 55. In data set [5], this compound yielded an exposure AUC(0-t) at 6 h of 0.05 µM·h. Besides, the Ki in data set [4] was determined as 49 nM.
In the data set on Hepatitis C virus, `CCCC[C@H](NC(=O)[C@@H]1[C@@H]2[C@H](CN1C(=O)[C@@H](NC(=O)NC1(CS(=O)(=O)N(C)C3CC3)CCCCC1)C(C)(C)C)C2(C)C)C(=O)C(=O)NC1CC1` came in with an EC90 of 105 nM. For the same compound, in data set [1], the Ratio Ki came out at 959. Further, the Ki in data set [4] stood at 11 nM.
Turning to `CCC[C@H](NC(=O)[C@@H]1[C@@H]2[C@H](CN1C(=O)[C@@H](NC(=O)NC1(CS(=O)(=O)N(C)C3CCC3)CCCCC1)C(C)(C)C)C2(C)C)C(=O)C(=O)NC1CC1`, the concentration for an effect of 90% (EC90) in the data set with Hepatitis C virus amounted to 90 nM. For the same compound, the results for the AUC(0-t) at 6 h in data set [2] and in data set [3] were 0.3 µM·h and 0.2 µM·h, respectively. The Ki in data set [4] amounted to 7 nM.
Consider `CC(C)(C)NC(=O)N[C@H](C(=O)N1C[C@H]2[C@@H]([C@H]1C(=O)NC(CC1CCC1)C(=O)C(N)=O)C2(C)C)C(C)(C)C` (stereo partly drawn) [BOCEPREVIR], for which the AUC(0-t) at 6 h in data set [6] came out at 3.1 µM·h; in data set [5], 0.3 µM·h; in data set [2] it was 0.1 µM·h. In addition, the Ki in data set [4] is 14 nM.
For the compound `CCC[C@H](NC(=O)[C@@H]1[C@@H]2[C@H](CN1C(=O)[C@@H](NC(=O)NC1(CS(=O)(=O)N(C)C)CCCCC1)C(C)(C)C)C2(C)C)C(=O)C(=O)NC1CC1`, the EC90 in the data set with Hepatitis C virus came out at 55 nM. For the same compound, in data set [1], the Ratio Ki was 82. Besides, the AUC(0-t) at 6 h in data set [5] came out at 0.1 µM·h; in data set [2], 0.6 µM·h; in data set [3], 6.1 µM·h. For the same compound, the Ki in data set [4] came out at 6 nM.
On to `CCC[C@H](NC(=O)[C@@H]1[C@@H]2[C@H](CN1C(=O)[C@@H](NC(=O)NC1(CS(=O)(=O)N(C)C(C)(C)C)CCCCC1)C(C)(C)C)C2(C)C)C(=O)C(=O)NC1CC1`, for which the EC90 in the data set with Hepatitis C virus is 55 nM. Further, the Ratio Ki in data set [1] amounted to 36. For the same compound, the results for the AUC(0-t) at 6 h in data set [2] and in data set [3] were 0.6 µM·h and 0.2 µM·h, respectively. The Ki in data set [4] was 8 nM.
The compound `CCC[C@H](NC(=O)[C@@H]1[C@@H]2[C@H](CN1C(=O)[C@@H](NC(=O)NC1(CS(=O)(=O)N(CC)C3CC3)CCCCC1)C(C)(C)C)C2(C)C)C(=O)C(=O)NC1CC1` returned an EC90 in the data set on Hepatitis C virus of 65 nM. For the same compound, the Ratio Ki in data set [1] was found to be 131. Also, the AUC(0-t) at 6 h in data set [2] came out at 1 µM·h; in data set [3] it was 7.9 µM·h. The Ki in data set [4] was found to be 5 nM.
In the same order, the values of `CCC[C@H](NC(=O)[C@@H]1[C@@H]2[C@H](CN1C(=O)[C@@H](NC(=O)NC1(CS(=O)(=O)N(C)C(C)C)CCCCC1)C(C)(C)C)C2(C)C)C(=O)C(=O)NC1CC1` are 70 nM, 97, 0.9 µM·h, 0.2 µM·h and 7 nM.

As usually defined, the EC90 is the concentration at which the effect reaches the 90% level. For orientation: AUC(0-t) means the area under the concentration-time curve up to a stated or last time point. A word on the Ki: it is a dissociation constant, usually derived from enzyme kinetics or from competition with a known ligand.
